Results as given in PubChem BioAssay AID1800 (The Scripps Research Institute Molecular Screening Center, 2009).
Hit rate of the full screen: of about 290,000 compounds, about 1,600 (0.55%) were called active.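 How the source made its calls: active means inhibition above the mean of all tested compounds plus 3 SD, set per campaign (cut at about 35% in these data); inactive means the rest.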 The sample as a whole holds a higher share of actives than the screen did.

Tested on: Hepatitis C virus NS3 helicase
Test: inhibitors of HCV NS3 helicase, primary screen, biochemical, Cy5 molecular beacon fluorescence (AID 1800);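 further: 0% = DMSO wells and 100% = thioflavine S control wells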
Conditions: NS3 helicase DNA unwinding, at 10.9 µM, hits give high values
In short: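 assay system = NS3 helicase fragment of HCV | buffer or medium = MOPS pH 6.5, MgCl2, DTT, Tween20, BSA | timing = 60 min unwinding reaction at 25 °C after ATP addition | signal = Cy5 beacon fluorescence read at start and 1 h | read-out basis = % inhibition of unwinding | control set = low DMSO, high thioflavine S at 110 µM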

inhibition, active:
COc1cc(C2CC(=O)N3CN(Cc4ccccc4)CSC3=C2C#N)ccc1OCc1ccccc1 (configuration not stated) 52.1%, O=C(c1cccc(-n2cccc2)c1)N1CCN(S(=O)(=O)c2ccc(F)cc2)CC1 77%, O=C(OCC1O[C@@H](OC(=O)c2cc(O)c(O)c(O)c2)[C@@H](OC(=O)c2cc(O)c(O)c(O)c2)[C@@H](OC(=O)c2cc(O)c(O)c(O)c2)[C@@H]1OC(=O)c1cc(O)c(O)c(O)c1)c1cc(O)c(O)c(O)c1 (some centres not stated) 63.6%, Cc1ccc(SC(CC(=O)c2ccc(C(C)(C)C)cc2)C(=O)O)cc1 (configuration not stated) 44.4%, CCOC(=O)c1ccccc1N1C(=O)C2Sc3[nH]c(=O)sc3C(/C=C/c3ccccc3)C2C1=O (configuration not stated) 37.9%, Fc1ccc(-c2ccc(-c3nn4c(-c5ccco5)nnc4s3)o2)cc1 40.9%, COc1ccc(/C=C(\NC(=O)c2ccc(OCC(C)C)cc2)C(=O)OCc2ccco2)cc1 43.7%, O=c1nc2s/c(=C\c3ccco3)c(=O)n2nc1Cc1ccccc1 45.8%, CCOc1ccc(C2C3=C(CCCC3=O)N(CC(=O)O)C3=C2C(=O)CCC3)cc1 59.8%, COc1ccc(/C=C2\SC(=S)N(CCC(=O)Nc3cccc(C(=O)O)c3)C2=O)cc1OC 61%, Cc1ccc(C2=N/C(=C\c3ccc(OS(=O)(=O)c4ccc(C)cc4)cc3)C(=O)O2)cc1 40.6%, CC(C)c1ccc(C2C(C(=O)c3ccco3)=C(O)C(=O)N2CC2CCCO2)cc1 (configuration not stated) 55.9%

inhibition, inactive:
O=C(CSCc1ccccc1)Nc1ccccc1 -0.15%, COc1cc(NC(=O)CCS(=O)(=O)c2ccc3c(c2)oc(=O)n3C)cc(OC)c1 3.01%, COc1ccc(CN(C)C(C)C(=O)NC2CCCc3ccccc32)cc1 (configuration not stated) -16.3%, CCSc1nc2sc3c(c2c(=O)n1-c1ccc(C)cc1)CCN(C)C3 -28.2%, CCOC(=O)/C=c1\s/c(=C\c2ccc(C#N)cc2)c(=O)n1CC(=O)Nc1cccc(C)c1C 12.5%, COCCN1CCn2c(nc3cc(NS(C)(=O)=O)ccc32)C1 -2.65%, COc1cc(NS(=O)(=O)c2ccc(NC(=S)NC(=O)c3ccccc3)cc2)nc(OC)n1 11%, CCCn1c(C2CCCN2c2nc(-c3ccc(C)cc3)cs2)nc2cc(Cl)c(N3CCCCC3)cc21 (configuration not stated) 35.5%, COc1ccc(-c2nn(-c3ccccc3)cc2/C=C2/SC(=S)N(CCCC(=O)O)C2=O)c(C)c1 -32.5%, O=[N+]([O-])c1ccc2c(c1)Nc1nc3ccccc3nc1N2 3.43%, CCOc1ccc(N(C)S(=O)(=O)c2cnc[nH]2)cc1 4.43%, Cc1c(NC(=O)Nc2cccc([N+](=O)[O-])c2)c(=O)n(-c2ccccc2)n1C 4.3%, CC(C)=N/N=C1/NC(=O)C(Cc2ccccc2)S1 (configuration not stated) 12.1%, CCc1cccc(C)c1N1C(=O)CN(Cc2ccccc2)C1=S -10.7%, COc1cc(CNC2CCCC2)c(Br)cc1OCc1ccccc1 -30.4%, O=C(Oc1ccc(F)cc1)N1CCOCC1 4.09%, COc1cc2c(cc1OC)CN(CC(=O)Nc1ccc(F)cc1)CC2 -2.51%, C=CCOc1ccc(/C=C2/C(=O)ON=C2C)cc1OCC 16.9%, c1ccc(-c2cc(-c3nnc4sc(-c5ccccn5)nn34)[nH]n2)cc1 -7.42%, COc1ccc(-c2ocnc2C(=O)Nc2ccc3c(c2)CCC3)cc1 -14.4%, CC(=O)C1=C(O)C(=O)N(c2cccnc2)C1c1ccc([N+](=O)[O-])cc1 (configuration not stated) -3.05%, COc1ccc(C2=NN(C(C)=O)C(c3ccccc3)C2)cc1 (configuration not stated) -3.52%, CCOc1cc(C2C(C(=O)c3ccco3)=C(O)C(=O)N2Cc2ccccc2)ccc1O (configuration not stated) 9.26%, CCNC(=O)N1CCCC(C(=O)c2ccc(-c3ccccc3)cc2)C1 (configuration not stated) -0.46%, COc1ccc(NC(=O)CCN2C(=O)/C(=C/c3ccc4c(c3)OCO4)SC2=S)cc1 -4.44%, COc1ccc(C2/C(=C(/O)c3ccccc3)C(=O)C(=O)N2C)c(OC)c1 (configuration not stated) 3.37%, Cc1cccc(NC(=O)c2sc3nc(N4CCOCC4)c4c(c3c2N)CCCC4)c1 18.7%, Nc1c(Cl)cc(-c2csc(N3CCCC3c3nc4cc(Cl)c(Cl)cc4n3CCOCCO)n2)cc1Cl (configuration not stated) -4.48%, CCN(CCCNC(=O)c1ccc2c(c1)NC(=O)CN2C)c1cccc(C)c1 2.74%, O=C(CCCN1C(=O)/C(=C/c2ccco2)SC1=S)Nc1ccccc1 34.7%, O=C(c1cccc(C(=O)N2CCN(c3ccc(F)cc3)CC2)c1)N1CCN(c2ccc(F)cc2)CC1 -2.81%, Cc1nc2ccccc2c(=O)n1NC(=O)c1ccc(Cl)c([N+](=O)[O-])c1 -12.7%, CC1=C(C(=O)OCC2CCCCC2)C(c2ccc(F)cc2)NC(=O)N1 (configuration not stated) 0.43%, Cc1cccc(C)c1-n1c(C)cc(/C=C2\C(=O)NN(c3ccccc3)C2=O)c1C 9.92%, COc1ccc(NC(=O)CC2C(=O)NC3CCCCC3N2C(=O)c2ccc(F)cc2)cc1 (configuration not stated) -15.6%, CCC(NC(=O)c1ccccc1NC(=O)c1ccccc1)C(=O)NNC(=O)CSc1nc2ccccc2o1 (configuration not stated) -3.35%, CS(=O)(=O)C1=NN2C(=N)/C(=C\c3ccc(OCCOc4ccccc4)cc3)C(=O)N=C2S1 7.31%, COc1ccc(CNC(=O)c2nnn(CC(=O)Nc3cc(C)cc(C)c3)c2N)cc1 -13.3%, O=C(N/N=C/c1ccco1)c1ccc(C(=O)N/N=C/c2ccco2)o1 -3.79%, CCn1cc(C(=O)OCC(=O)Nc2cccc(C)c2)c(=O)c2ccc(C)nc21 4.57%, Cc1ccc(-c2ccnc3[nH]n(-c4ccccc4)c(=O)c23)cc1 15.7%, COc1ccc2oc(C(=O)NCC(Cc3ccccc3)N(C)C)c(C)c2c1 (configuration not stated) -39.7%, O=C(CCCN1C(=O)/C(=C\c2ccccc2)SC1=S)Nc1ccccc1O -2.1%, Cc1cc(C(=O)CSc2nc(N)cc(=O)[nH]2)c(C)n1Cc1ccco1 22.4%, Cc1ccc(C(c2nnnn2CS(=O)(=O)c2ccc(C)cc2)N2CCC(C)CC2)cc1 (configuration not stated) -6.3%
